Results published in ChEMBL document CHEMBL1629705, “PSI-7851, a pronucleotide of beta-D-2'-deoxy-2'-fluoro-2'-C-methyluridine monophosphate, is a potent and pan-genotype inhibitor of hepatitis C virus replication” (Antimicrob Agents Chemother, 2010).
pEC50, pIC50: −log10 of the molar value.

How the values were obtained:
[1] = target: T1, DNA polymerase alpha catalytic subunit (Homo sapiens, UniProt P09884); assay: Inhibition of human DNA polymerase alpha assessed as incorporation of [alpha-32P]dCTP up to 1mM preincubated for 30 mins by whatman DE81 paper binding assay
T1 sequence (P09884 whole entry): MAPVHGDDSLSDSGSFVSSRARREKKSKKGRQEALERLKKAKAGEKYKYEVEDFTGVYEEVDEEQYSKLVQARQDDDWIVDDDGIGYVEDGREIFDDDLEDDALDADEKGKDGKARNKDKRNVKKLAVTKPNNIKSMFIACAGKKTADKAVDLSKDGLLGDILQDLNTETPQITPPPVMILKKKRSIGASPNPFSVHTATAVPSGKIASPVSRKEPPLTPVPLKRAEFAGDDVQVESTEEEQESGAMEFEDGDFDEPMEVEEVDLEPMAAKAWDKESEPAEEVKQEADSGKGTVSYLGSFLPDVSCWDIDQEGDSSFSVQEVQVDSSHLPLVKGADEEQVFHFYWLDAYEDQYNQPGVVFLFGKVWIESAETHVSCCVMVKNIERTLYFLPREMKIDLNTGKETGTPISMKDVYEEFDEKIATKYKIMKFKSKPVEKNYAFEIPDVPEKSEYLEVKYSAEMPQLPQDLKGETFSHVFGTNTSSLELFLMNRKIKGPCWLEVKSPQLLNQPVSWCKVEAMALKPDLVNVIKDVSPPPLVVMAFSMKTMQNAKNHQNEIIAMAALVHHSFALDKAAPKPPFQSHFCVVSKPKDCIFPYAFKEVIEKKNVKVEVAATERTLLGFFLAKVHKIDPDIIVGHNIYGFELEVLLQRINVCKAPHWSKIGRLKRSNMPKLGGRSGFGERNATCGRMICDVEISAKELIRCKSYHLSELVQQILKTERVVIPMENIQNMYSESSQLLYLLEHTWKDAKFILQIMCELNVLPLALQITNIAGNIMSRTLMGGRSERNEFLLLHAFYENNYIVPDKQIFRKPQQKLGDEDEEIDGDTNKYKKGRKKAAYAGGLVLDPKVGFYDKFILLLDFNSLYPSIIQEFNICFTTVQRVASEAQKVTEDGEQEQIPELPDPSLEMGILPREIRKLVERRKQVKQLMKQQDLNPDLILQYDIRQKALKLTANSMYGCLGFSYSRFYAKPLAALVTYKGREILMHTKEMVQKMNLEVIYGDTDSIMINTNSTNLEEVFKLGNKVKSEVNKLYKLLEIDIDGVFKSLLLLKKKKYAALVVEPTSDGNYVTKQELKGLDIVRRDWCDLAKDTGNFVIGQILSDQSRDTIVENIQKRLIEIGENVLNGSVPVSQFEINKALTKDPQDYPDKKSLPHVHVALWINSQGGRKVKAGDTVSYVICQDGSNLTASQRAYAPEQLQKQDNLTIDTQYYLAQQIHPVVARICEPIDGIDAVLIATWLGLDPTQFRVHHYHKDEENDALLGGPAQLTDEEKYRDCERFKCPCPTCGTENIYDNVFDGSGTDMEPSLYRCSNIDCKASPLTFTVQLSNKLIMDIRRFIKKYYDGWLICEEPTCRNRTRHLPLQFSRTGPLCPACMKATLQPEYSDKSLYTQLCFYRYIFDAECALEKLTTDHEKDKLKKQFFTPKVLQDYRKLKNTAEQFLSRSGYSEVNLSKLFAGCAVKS
Outline: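 Human DNA polymerase α (20 μg/ml) or γ (50 μg/ml) in 50 mM Tris pH 7.5, 50 mM NaCl, activated calf thymus DNA, 20 μM each dNTP, [α-32P]dCTP, 5 mM MgCl2. Nucleotide inhibitor up to 1 mM. 37°C, quenched with EDTA at 30 min. Product measured by DE81 paper binding; IC50 by nonlinear fit.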

Hepatitis C virus [2] = assay: Antiviral activity against Hepatitis C virus Con1 infected in human lunet cells assessed as inhibition of viral RNA replication after 4 days by luciferase reporter gene assay; type: functional, organism-based, Hepacivirus hominis; details: 96 h
Outline: (§1)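 Genotype 1b Con1 subgenomic replicon cells (ET-lunet, 3,000 cells/well, firefly luciferase ET replicon; clone A, 1,500 cells/well) incubated 4 days with serially diluted compound. Replication read by luciferase luminescence and/or real-time RT-PCR.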

Hepatitis C virus [3] = assay: Antiviral activity against Hepatitis C virus isolate Con1 infected in human HuH-7 cells assessed as inhibition of viral RNA replication after 4 days by luciferase reporter gene assay; type: functional, Hepacivirus hominis; details: Con1, Huh-7, 96 h; outline: as §1
West Nile virus = assay: Antiviral activity against West Nile virus New York by neutral red assay; type: functional, organism-based
Hepatitis C virus [4] = assay: Antiviral activity against Hepatitis C virus harboring wild-type NS5B infected in human lunet cells by luciferase-based replicon assay; type: functional, Hepacivirus hominis
Outline: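 ET-lunet cells with the ET genotype 1b replicon, wild-type or S96T/N142T (ET replicon with these mutations electroporated into Lunet cells, selected in 0.2 mg/ml G418). 3,000 cells/well, 4 days with serially diluted compound. Firefly luciferase luminescence read-out; EC90 from dose–response.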

pIC50 [1] | Compound | pEC50 (Hepatitis C virus [2]) | EC90 (Hepatitis C virus [2]) [µM] | EC90 (Hepatitis C virus [3]) [µM] | pEC50 (West Nile virus) | EC90 (Hepatitis C virus [4]) [µM]
3.26 | C[C@@]1(F)[C@H](O)[C@@H](COP(=O)(O)OP(=O)(O)OP(=O)(O)O)O[C@H]1n1ccc(=O)[nH]c1=O [GS-461203] |  |  |  |  | 
 | CC(C)OC(=O)[C@H](C)NP(=O)(OC[C@H]1O[C@@H](n2ccc(=O)[nH]c2=O)[C@](C)(F)[C@@H]1O)Oc1ccccc1 (stereo partly specified) | 5.87 | 3.81 | 4.32 | < 4.00 | 0.52
